# From PubChem
# An excerpt weighted towards active compounds, which were near 2.6% of everything screened.
# SENP6 inh: SENP6 protease inhibitors, primary screen, biochemical, luminescence, uHTS; AID 2599, 2010; Sentrin-specific protease 6 (Homo sapiens), Q9GZR1; Recombinant SENP6 catalytic domain, aminoluciferin luminescence; inhibition, % at 10 µM; actives 1.8% (n = 330,000);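 active = inhibition above about 50% at the single tested dose, limit read from the data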;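 also: plate controls were DMSO wells with enzyme for no effect and DMSO wells lacking enzyme for full effect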
# SENP8 block-1: SENP8 protease inhibitors, primary screen, biochemical, luminescence; AID 2540, 2010; actives 1.2% (n = 330,000); inhibition, % at 10 µM; purified SENP8, Z-RLRGG-aminoluciferin cleavage; Sentrin-specific protease 8 (Homo sapiens), Q96LD8; in the data active = inhibition above about 50%
# Platelet DG rel: inhibitors of platelet dense granule secretion, primary screen, cell-based, MLPCN, human platelets; inhibition, %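 (compounds screened at 7.5 µM in platelet-rich plasma)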; human platelet-rich plasma, SFLLRN dense granule ATP release, luminescence; actives 0.22% (n = 300,000);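 active = mean replicate score, as percent of positive control, at or above 50; inconclusive = mean below 50 but at least one replicate at or above 50; inactive = mean and every replicate below 50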
# SENP8 block-2: human SENP8 protease inhibitors, primary screen, biochemical, fluorescence, Nedd8 protein substrate, uHTS | recombinant SENP8 | Sentrin-specific protease 8 (Homo sapiens), Q96LD8 | actives 0.64% (n = 360,000) | inhibition, % at 20 µM; in the data active = inhibition mostly above about 40%, no sharp cut-off; inactive = mostly below about 27%
# SENP7 inh: SENP7 protease inhibitors, primary screen, biochemical, luminescence, uHTS; Sentrin-specific protease 7 (Homo sapiens), Q9BQF6; recombinant SENP7, Z-RLRGG-aminoluciferin luminescence, 40 min; inhibition, % at 5 µM; actives 1.5% (n = 330,000); AID 434973, 2010;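 active = inhibition above about 50% at the single test dose, limit read from the data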;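 also: plate controls were DMSO with enzyme for no effect and no enzyme buffer wells for full effect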
# Target sequence (Q9BQF6 706-1050 limits assumed): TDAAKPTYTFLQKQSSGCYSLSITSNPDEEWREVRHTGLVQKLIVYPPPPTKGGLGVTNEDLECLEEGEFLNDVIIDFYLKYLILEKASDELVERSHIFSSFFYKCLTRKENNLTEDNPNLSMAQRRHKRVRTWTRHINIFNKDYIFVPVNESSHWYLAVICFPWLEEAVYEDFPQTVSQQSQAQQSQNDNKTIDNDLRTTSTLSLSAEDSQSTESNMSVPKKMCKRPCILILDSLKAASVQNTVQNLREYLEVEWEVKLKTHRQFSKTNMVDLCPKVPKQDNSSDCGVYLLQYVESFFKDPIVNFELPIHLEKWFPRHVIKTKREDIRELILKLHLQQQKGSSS
# SENP1 FRET inh: human SENP1 catalytic domain inhibitors, primary screen, biochemical, FRET, uHTS; actives 0.21% (n = 360,000); recombinant SENP1 catalytic domain, CyPet-SUMO1-YPet FRET cleavage; inhibition, % at 10 µM; Sentrin-specific protease 1 (Homo sapiens), Q9P0U3; AID 624204, 2012;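 active = inhibition at least 30% at 10 µM, raw YFP signal under a set limit, fluorescence ratio 0.5 to 1.5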;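 also: 0% = enzyme with DMSO and 100% = no enzyme wells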
#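 material = recombinant human SENP1 catalytic domain, His6-tagged | quantity = 20 pM enzyme | reagent = 25 nM SUMO1 FRET substrate | compound dosing = 10 µM single point, 0.5% DMSO | timing = 50 min enzyme reaction, room temperature, light-protected | detection = FRET, CFP and YFP emission | control set = no-enzyme low, enzyme-DMSO high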
# SENP8 confirm: SENP8 protease inhibitors, retest, confirmation, biochemical, luminescence, single concentration; shares compounds with SENP7 inh; Recombinant SENP8, Z-RLRGG-aminoluciferin luminescence, 60 min; inhibition, % at 12.5 µM; actives 40% (n = 6,200);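 active = mean inhibition across replicates above about 50%, limit read from the data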
# SENP6 confirm: SENP6 protease inhibitors, confirmation, biochemical, luminescence, single concentration. shares compounds with SENP7 inh. recombinant SENP6, Z-RLRGG-aminoluciferin luminescence. inhibition, % at 12.5 µM. actives 58% (n = 6,200). AID 488915, 2010
# SENP7 confirm: SENP7 protease inhibitors, retest, confirmation, biochemical, luminescence, single concentration; shares compounds with SENP7 inh; recombinant SENP7, Z-RLRGG-aminoluciferin luminescence, 40 min; inhibition, % at 12.5 µM; actives 69% (n = 6,200); AID 488917, 2010
# Casp3 select: caspase-3 protease inhibitors, confirmation, selectivity assay for SENP inhibitor project, biochemical, single concentration. shares compounds with SENP7 inh. purified caspase-3, Z-DEVD-aminoluciferin luminescence, 60 min. inhibition, % at 12.5 µM. actives 60% (n = 6,200). AID 488918, 2010;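 active = mean inhibition above about 50%, limit read from the data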;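 also: plate controls were enzyme with DMSO for no effect and wells without caspase-3 for full effect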
# Target sequence (P42574 28-227 limits assumed): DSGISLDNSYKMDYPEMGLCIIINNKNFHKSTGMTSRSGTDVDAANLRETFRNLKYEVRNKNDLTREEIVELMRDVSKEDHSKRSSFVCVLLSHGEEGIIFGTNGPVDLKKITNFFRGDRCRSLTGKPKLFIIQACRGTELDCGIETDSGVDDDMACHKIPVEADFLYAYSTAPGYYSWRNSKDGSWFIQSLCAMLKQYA
# SENP luc ctr: interferes with luciferase luminescence in SENP counter-screen | shares compounds with SENP7 inh | Pre-incubated SENP8/Z-RLRGG-aminoluciferin, luciferase luminescence interference | inhibition, % at 12.5 µM | actives 39% (n = 6,200) | AID 488919;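 active = mean inhibition above about 50% when retested at one dose, limit read from the data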;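 also: plate controls were DMSO wells with completed reaction for no effect and substrate without enzyme for full effect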
# * marks the source's active call; other numbers are inactive results; ? = inconclusive; . = not tested or not shown.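 The calls were made as follows, unless noted: active = mean inhibition above about 50% in the one-dose retest (limit read from the data); inactive = the rest.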
SMILES,SENP6 inh,SENP8 block-1,Platelet DG rel,SENP8 block-2,SENP7 inh,SENP1 FRET inh,SENP8 confirm,SENP6 confirm,SENP7 confirm,Casp3 select,SENP luc ctr
CCc1cc(C(=O)NNC(=S)Nc2cc(C)ccc2C)cs1,40,22,6,10,41,3,.,.,.,.,.
O=C(/C=C/c1ccc(Cl)cc1)OCC(=O)c1ccc[nH]1,-9,-6,.,-1,9,-6,.,.,.,.,.
O=C1/C(=C\c2cccc([N+](=O)[O-])c2O)SC(=S)N1Cc1ccccc1,.,.,13,25,.,6,.,.,.,.,.
O=C(Nc1ccc2c(c1)OCCO2)c1ccc(Br)o1,77*,55*,.,20,74*,1,77*,70*,91*,85*,74*
Cc1cc(C(=O)Nc2ccc(N3CCCC3)c(Cl)c2)ccc1[N+](=O)[O-],60*,12,1,24,52*,1,2,20,65*,38,16
CCOC(=O)Cn1c2ccc(C)cc2c2nc(C)sc21,51*,6,-5,11,2,-4,8,8,-6,-8,-10
N/C(=N\OC(=O)c1ccc(Cl)c([N+](=O)[O-])c1)c1ccccn1,-23,7,11,16,39,5,.,.,.,.,.
Cn1c(SCc2ccccc2)nnc1-c1ccc2nonc2c1,-8,-3,3,-92,-6,2,.,.,.,.,.
O=C(/C=C/c1ccccc1O)c1ccc(Cl)cc1,67*,40,6,11,-4,4,48,55*,8,12,56*
C/C(=N\NC(=O)c1cccc(S(=O)(=O)N2CCOCC2)c1)c1cc2ccccc2o1,-2,1,-2,-31,-4,-2,.,.,.,.,.
CCOC(=O)C1=CCN(S(=O)(=O)c2ccccc2C(=O)OC)C1c1ccc(Cl)cc1 (stereo not drawn),.,.,.,26,.,4,.,.,.,.,.
COc1ccc(/C=C/C(=O)NC(=S)N2CCOCC2)cc1,70*,46,8,-2,70*,1,62*,56*,83*,80*,67*
CCOc1ccc2oc(C(=O)Nc3nccs3)c(C)c2c1,11,22,.,-186,78*,-23,19,14,26,39,11
Cc1cc(C)cc(C(=O)NC(=S)Nc2ccc3c(c2)OCCO3)c1,84*,48,6,16,42,3,-16,-12,-9,-4,-4
Cc1cc(Cl)ccc1C(=O)C1CCCN(C(=O)c2cnn(C(C)C)c2)C1 (stereo not drawn),-2,12,0,12,-1,1,.,.,.,.,.
Cc1ccc(NCc2nc3ccccc3n2C)c(C)c1,76*,71*,14,12,79*,1,83*,83*,95*,88*,85*
COC(CNC(=O)c1cccnc1)OC,0,0,-1,1,2,2,.,.,.,.,.
Cc1ccc(-c2nc(-c3ccccc3)no2)cc1,63*,96*,19,6,98*,-1,78*,86*,95*,91*,50*
O=C(Cn1cnc2c(cnn2-c2ccc(F)cc2)c1=O)OCc1ccccc1,-11,-3,53*,30,-3,-1,.,.,.,.,.
CSc1nsc(/C=C/Nc2ccc(F)cc2)c1C#N,22,7,0,-140,7,-25,.,.,.,.,.
N#Cc1c(C(F)(F)F)cc(-c2cccc(Cl)c2)[nH]c1=O,74*,78*,-8,-268,4,-144,91*,91*,96*,74*,89*
CCn1c(CSc2nc3ccccc3n2C)nc2ccccc21,-32,-4,2,-7,9,1,.,.,.,.,.
COc1cccc(N/C=C/C(=O)c2ccc(OC)c(OC)c2)c1,89*,64*,11,-271,75*,-64,-9,70*,93*,70*,16
COC(=O)c1ccc(NC(=O)c2ccc(NC(=O)c3ccco3)cc2)cc1,4,-4,5,-25,-5,1,.,.,.,.,.
COc1ccc(CCNC(=O)CCNS(=O)(=O)c2cccc3nonc23)cc1OC,-11,-1,-5,0,80*,1,0,7,8,2,1
SMILES,SENP6 inh,SENP8 block-1,Platelet DG rel,SENP8 block-2,SENP7 inh,SENP1 FRET inh,SENP8 confirm,SENP6 confirm,SENP7 confirm,Casp3 select,SENP luc ctr
O=C(NC1CCCC1)C1C(c2ccc(C(F)(F)F)cc2)=Nc2ccccc2N1C(=O)c1cccc(C(F)(F)F)c1 (stereo not drawn),.,.,.,-5,.,2,.,.,.,.,.
Cc1nc(NC(=O)c2ccccc2)sc1-c1csc(Nc2ccc(F)cc2)n1,45,48,11,.,20,.,.,.,.,.,.
O=C(Nc1ccc2ccccc2c1)c1ccccc1O,99*,96*,3,-130,96*,-1,94*,96*,102*,92*,64*
COc1ccc(OC)c(N/C=C/C(=O)c2ccc(OC)c(OC)c2)c1,11,-5,9,-198,-2,-28,.,.,.,.,.
Cn1cc(Cl)c(C(=O)OCC(=O)Nc2cccc(Cl)c2)n1,51*,-9,0,4,-12,-1,-1,7,4,5,0
c1ccc(COc2ccc(OCCCn3cncn3)cc2)cc1,73*,52*,24,24,77*,-2,74*,73*,89*,77*,74*
Cc1ccccc1NC(=O)c1cnc2ccccn2c1=O,58*,39,13,-17,74*,-1,55*,61*,52*,75*,18
